Our source for the Activity and EC50 values is ChEMBL document CHEMBL4219235, “Novel fatty acid chain modified GLP-1 derivatives with prolonged in vivo glucose-lowering ability and balanced glucoregulatory activity” (Bioorg Med Chem, 2018).

Calls of active or inactive are those of the source. The rule behind the calls is not given here. Some results are limits rather than exact numbers.

The test system of data set [1] is INS1. Briefly: Cytoprotective activity against STZ-induced oxidative stress in rat INS-1 cells assessed as reduction in apoptosis at 10 nM after 24 hrs by Annexin-V-FITC/propidium iodide staining based flow cytometric analysis. The format is functional, cell-based. An outline of the steps: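 INS-1 cells, about 5000/well, were seeded for 24 h, then exposed to glucolipotoxic medium, 50 µM H2O2 or 1 µM STZ, plus peptide at 10 nM, for 24 h. Apoptosis was analyzed by flow cytometry; triplicate, repeated three times.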

Data set [2] relates to Mus musculus. The data set is described as follows: Antidiabetic activity in C57BL/6 mouse assessed as reduction in blood glucose level at 25 nmol/kg, ip treated 30 mins prior to glucose challenge measured up to 90 mins by IPGTT. The format is functional, organism-based. An outline of the steps: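 Male C57BL/6 mice, 6 weeks old, fasted overnight (12 h), n = 6/group; given 25 nmol/kg or saline i.p., then i.p. glucose challenge (2.0 g/kg) 30 min later, set as 0 h. Glucose challenges were repeated at 6 h intervals to mimic three meals a day. Blood glucose was followed and AUC calculated.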

In data set [3] the test system is Mus musculus. Briefly: Antidiabetic activity in STZ/diet-induced obese C57BL/6 mouse assessed as reduction in food intake at 25 nmol/kg, ip measured after 6 hrs relative to control. The format is functional. Set-up: scale not given: the % may be the effect or the level left. An outline of the steps: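 Acute study in fasted mice given an i.p. dose; food intake was measured at 6 h after administration.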

Data set [4] concerns Mus musculus. Briefly: Antidiabetic activity in STZ-induced diabetic Kunming mouse model assessed as fasting blood glucose level at 25 nmol/kg, ip administered once daily for 3 weeks measured at 5 days interval for 21 days during compound dosing (reference value: […]). The format is functional. The gist of the method: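 STZ diabetes induced with 40 mg/kg/day i.p. for 5 consecutive days after overnight fasting. Mice with fasting glucose ≥11.1 mM were grouped by matched body weight and dosed 25 nmol/kg i.p. once daily for 3 weeks; saline served as control. Fasting plasma glucose was measured every five days, and HbA1c at day 24; n = 6/group.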

Data set [5] concerns Mus musculus. The data set is described as follows: Antidiabetic activity in STZ/diet-induced obese C57BL/6 mouse assessed as reduction in serum total triglyceride level at 25 nmol/kg, ip administered daily for 4 weeks measured post last dose. The format is functional, organism-based. The gist of the method: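 Male C57BL/6J DIO mice on high-fat diet were treated for 4 weeks with saline as control; LFD-fed mice (n = 6/group) were used as normal reference. Water intake, food intake and body weight were recorded daily. Terminal serum leptin and adiponectin were measured by ELISA. TC, TG, HDL, LDL, ALT and AST were measured on a clinical chemistry analyzer.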

The target of data set [6] is Albumin (Homo sapiens, UniProt P02768). The data set is described as follows: Binding affinity to human serum albumin after 3 hrs by LC-MS/MS analysis. Set-up: concentration or dose not given beside the values. The gist of the method: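 HSA was coupled to NHS-activated Sepharose (6–7 mg HSA/mL wet resin); an inactivated albumin-free resin served as control. Peptide (100 µg/mL in PBS) was incubated with each resin for 3 h at 25 °C. After centrifugation, unbound peptide in the supernatant was quantified by LC-MS/MS.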
Albumin, sequence (P02768 whole entry): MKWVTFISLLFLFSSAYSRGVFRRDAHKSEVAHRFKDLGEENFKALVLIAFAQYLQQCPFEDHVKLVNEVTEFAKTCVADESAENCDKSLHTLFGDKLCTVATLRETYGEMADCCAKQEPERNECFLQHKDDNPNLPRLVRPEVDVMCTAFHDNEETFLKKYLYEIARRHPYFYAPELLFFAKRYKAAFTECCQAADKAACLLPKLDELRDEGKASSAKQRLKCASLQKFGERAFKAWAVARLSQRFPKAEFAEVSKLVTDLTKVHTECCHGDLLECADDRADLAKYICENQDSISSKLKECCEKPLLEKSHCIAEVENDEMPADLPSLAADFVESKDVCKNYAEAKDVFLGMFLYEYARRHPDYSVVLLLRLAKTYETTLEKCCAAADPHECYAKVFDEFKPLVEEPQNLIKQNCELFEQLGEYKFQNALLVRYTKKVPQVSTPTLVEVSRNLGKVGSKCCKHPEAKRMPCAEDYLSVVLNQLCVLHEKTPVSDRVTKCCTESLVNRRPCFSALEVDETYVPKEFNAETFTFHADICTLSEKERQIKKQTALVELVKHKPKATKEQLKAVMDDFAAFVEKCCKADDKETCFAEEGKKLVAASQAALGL

Data set [7] deals with INS1. Briefly: Cytoprotective activity against STZ-induced oxidative stress in rat INS-1 cells assessed as cell death at 1 nM after 24 hrs by MTT assay (reference value: 45%). The class given is functional. For orientation: Formazan colour is commonly taken as a measure of viable cells.
Data set [8] relates to INS1. The data set is described as follows: Cytoprotective activity against H2O2-induced glucolipotoxicity in rat INS-1 cells assessed as increase in cell viability at 1 to 100 nM after 24 hrs by MTT assay. The format is functional, cell-based. An outline of the steps:
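INS-1 cells, about 5000/well, were seeded for 4 h, then stressed with one of: glucolipotoxic medium (25 mM glucose + 0.4 mM oleate-BSA), 50 µM H2O2 or 1 µM STZ. Peptide (1, 10 or 100 nM) was added and cells were incubated 24 h. Viability was read by MTT (200 µg/mL, 3 h, 37 °C), formazan dissolved in DMSO, A570. Triplicate, repeated three times.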

Data set [9] has as its target Glucagon-like peptide 1 receptor (Homo sapiens, UniProt P43220). Briefly: Agonist activity at recombinant human GLP1 receptor expressed in HEK293 cells assessed as cAMP accumulation by TR-FRET assay. The format is functional, cell-based. On the technique in general: Changes in cAMP serve as a functional read-out for many G protein-coupled receptors.

Glucagon-like peptide 1 receptor, sequence (P43220 whole entry): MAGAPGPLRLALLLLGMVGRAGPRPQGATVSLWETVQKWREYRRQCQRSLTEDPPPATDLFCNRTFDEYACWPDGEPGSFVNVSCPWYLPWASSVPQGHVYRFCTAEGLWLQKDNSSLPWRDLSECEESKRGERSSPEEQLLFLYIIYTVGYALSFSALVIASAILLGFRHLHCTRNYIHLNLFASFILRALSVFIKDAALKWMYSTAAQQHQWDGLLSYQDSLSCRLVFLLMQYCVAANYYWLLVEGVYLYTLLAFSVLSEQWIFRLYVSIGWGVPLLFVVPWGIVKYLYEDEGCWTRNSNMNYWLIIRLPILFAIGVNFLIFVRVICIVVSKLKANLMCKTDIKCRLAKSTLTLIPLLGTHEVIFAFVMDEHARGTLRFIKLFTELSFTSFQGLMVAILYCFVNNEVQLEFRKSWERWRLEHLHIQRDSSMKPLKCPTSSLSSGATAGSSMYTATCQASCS

Turning to `CC[C@H](C)[C@H](NC(=O)[C@H](Cc1ccccc1)NC(=O)[C@H](CCC(=O)O)NC(=O)[C@H](CCCCN)NC(=O)[C@H](C)NC(=O)[C@H](C)NC(=O)[C@H](CCC(N)=O)NC(=O)CNC(=O)[C@H](CCC(=O)O)NC(=O)[C@H](CC(C)C)NC(=O)[C@H](Cc1ccc(O)cc1)NC(=O)[C@H](CO)NC(=O)[C@H](CO)NC(=O)[C@@H](NC(=O)[C@H](CC(=O)O)NC(=O)[C@H](CO)NC(=O)[C@@H](NC(=O)[C@H](Cc1ccccc1)NC(=O)[C@@H](NC(=O)CNC(=O)[C@H](CCC(=O)O)NC(=O)CNC(=O)[C@@H](N)Cc1cnc[nH]1)[C@@H](C)O)[C@@H](C)O)C(C)C)C(=O)N[C@@H](C)C(=O)N[C@@H](Cc1c[nH]c2ccccc12)C(=O)N[C@@H](CC(C)C)C(=O)N[C@H](C(=O)N[C@@H](CCCCN)C(=O)NCC(=O)N[C@@H](CCCNC(=N)N)C(=O)N[C@@H](CSC1CC(=O)N(CCCCCCCCCCCC(=O)O)C1=O)C(N)=O)C(C)C` (some centres undefined), the outcome in data set [1], in [5] and in [8] was Active. For the same compound, in [2], the result was inactive. Further, the Activity result in [3] was “<=34.5%”; in [4] it was 1.07e+07 nmol/L; in data set [6], 62.4%; in [7], 28.8%. Also, the EC50 in data set [9] was found to be 0.0198 nM.

The EC50 is the concentration giving half of the maximal effect.
